Bioassay records from PubChem BioAssay.
Only some compounds are listed: those with a hit (about 2.2% of all), similar ones and a draw of the others.
SKN-1 block: blocks SKN-1 activity in C. elegans; C. elegans VP596 Pgst-4::GFP/RFP ratio, acrylamide-induced, 24 h; 360,000 compounds, 0.49% hits; inhibition, % at 21.8 µM;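 active = interference check ratio from 0.5 to 1.5 plus GFP to RFP signal ratio inhibition reaching or exceeding a fixed threshold, cut at about 30% in these data, passing the limit was not always enough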
KLK7 zymogen act: proKLK7 (human) activation, primary screen. activation, % at 7 µM. purified proKLK7, EDANS-DABCYL substrate fluorescence; 100% is mature enzyme control, 0% vehicle. 370,000 compounds, 0.9% hits. P49862. AID 652039;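 active = activation above the mean of all tested compounds plus 3 SD, computed per campaign excluding outliers beyond control limits, cut at about 13% in these data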
Neddyl block: cullin neddylation inhibition; calls only at 25 µM; AID 651699; 360,000 compounds, 0.58% hits; TR-FRET cullin neddylation, biochemical; P61081+Q13564; in the data active = inhibition above about 36%
Tn7 DDE FP: inhibitors of Tn7 peptide binding to human fibrin DD(E). FP displacement of FITC-Tn7 peptide from fibrin DD(E); 0% = median of compound wells per plate. 370,000 compounds, 0.13% hits. inhibition, % at 8.3 µM;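 active = inhibition above the mean of compounds falling within the control limits plus 3 SD of them, cut at about 14% in these data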;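 note: 0% = plate median of compound wells and 100% = 10 µM Aha-Tn7 peptide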
Target sequence (P02675 whole entry, looked up): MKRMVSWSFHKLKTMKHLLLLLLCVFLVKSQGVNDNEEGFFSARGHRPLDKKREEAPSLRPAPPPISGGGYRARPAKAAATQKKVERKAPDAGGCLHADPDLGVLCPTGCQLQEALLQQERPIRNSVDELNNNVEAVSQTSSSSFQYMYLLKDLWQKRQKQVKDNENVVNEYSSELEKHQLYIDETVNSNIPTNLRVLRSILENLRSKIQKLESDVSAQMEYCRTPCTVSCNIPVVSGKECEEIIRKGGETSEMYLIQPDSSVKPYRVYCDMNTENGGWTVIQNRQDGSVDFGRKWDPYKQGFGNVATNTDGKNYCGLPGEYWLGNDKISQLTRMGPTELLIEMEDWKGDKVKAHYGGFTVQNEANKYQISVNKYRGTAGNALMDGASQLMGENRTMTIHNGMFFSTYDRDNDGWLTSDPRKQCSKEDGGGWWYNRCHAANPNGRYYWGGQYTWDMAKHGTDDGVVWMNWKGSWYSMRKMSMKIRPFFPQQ
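assay system = human clot-derived fibrin DD(E) complex | quantity = Fibrin-DD(E) at 2 µM final | timing = 10 min preincubation, 3 h with tracer, room temperature | signal = fluorescence polarization | measure = percent inhibition | benchmarks = high control wells with 10 µM unlabelled Aha-Tn7 peptide (full inhibition) | replicates = singlicate testing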
Tn6 DDE FP: DD(E)-Tn6 binding inhibition, primary FP screen; P02675; Fibrin DD(E) TRITC-Tn6 fluorescence polarization displacement; inhibition, % at 8.3 µM; 370,000 compounds, 0.21% hits;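 active = inhibition above a per-campaign cutoff: mean of compounds within control limits plus 3 SD, cut at about 15% in these data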;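 note: 0% = median of all compound wells on the plate and 100% = blocking peptide control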
MT1-MMP act inh: inhibitors of human MT1-MMP activation; 360,000 compounds, 0.061% hits; HT1080 RFP-PRO-GFP cells, GFP/RFP ratio fluorescence, overnight; percent of plate control window, DMSO zero; AID 651647; P50281; GFP/RFP ratio change, % at 20 µM;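 active = GFP/RFP ratio change of at least 30% with cell ATP level not reduced by more than half and red fluorescence within 50% of control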
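Read-out: GFP/RFP fluorescence ratio; Test system: RFP-PRO-GFP reporter HT1080 cells; Compound dosing: single-point 20 µM compound, 1% DMSO; Times: overnight compound exposure at 37 °C.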
An asterisk follows results filed as active; i = inactive; nt = no result shown; + = active, no number; ! = not confirmed by another sample.

SMILES | SKN-1 block | KLK7 zymogen act | Neddyl block | Tn7 DDE FP | Tn6 DDE FP | MT1-MMP act inh
O=C(Nc1cccc(Oc2ccccc2)c1)C1Cc2c(-c3ccc4c(c3)OCO4)ccnc2O1 (stereo unspecified) | 36* | 0 | i | 3 | 4 | -1
COc1ccc(S(=O)(=O)N2CCCCC2)cc1NC(=O)c1ccco1 | -9 | 0 | i | 2 | 2 | 4
CCCCC(CC)C(=O)NCc1ccccc1OC (stereo unspecified) | -3 | -1 | i | -7 | -3 | 2
COc1ccc2c(c1)c(C)cc[n+]2Cc1ccccc1 | -2 | 7 | + | 6 | 1 | -1
CCCNC(=O)c1ccccc1NC(=O)c1ccc2c(=O)n3c(nc2c1)CCC3 | -6 | 0 | + | -2 | 1 | 16
CCCNC(=O)COC(=O)c1[nH]c(C)c(C(=O)OCC)c1C | 35* | 0 | i | -1 | -1 | 2
Cn1c(C(=O)N2CCN(C(=O)c3ccco3)CC2)cc2c(=O)n3ccccc3nc21 | -40 | 46* | nt | 7 | -4 | 6
COc1ccc2oc(C(=O)NNC(=O)c3ccc(F)cc3)c(C)c2c1 | 23 | 2 | + | 3 | 6 | 2
CCCc1cc(NCCCN2CCOCC2)n2c(nc3ccccc32)c1C#N | 11 | -11 | nt | -1 | 9 | -1
COc1ccc(CNC(=O)c2c(N)n(CCCN3CCOCC3)c3nc4ccccc4nc23)cc1 | 36* | -31 | nt | 1 | -1 | -1
CC(C)(C)c1cc(C(=O)N/N=C/c2ccccc2O)n(-c2ccccc2)n1 | -5 | -1 | nt | -7 | -5 | -6
COc1ccc(CC(=O)Cc2ccc(OC)c(OC)c2)cc1OC | 21 | 0 | i | 14* | 1 | 5
Cc1c(OC(C)C(=O)NCCN2CCOCC2)ccc2c3c(c(=O)oc12)CCCC3 (stereo unspecified) | 1 | -4 | + | 0 | -2 | 1
CC(=O)N(C1CC(C)C(C#N)(C#N)C1(C#N)C#N)N(C)C (stereo unspecified) | -12 | 0 | i | 0 | 2 | -2
Cc1ccnc(NC(=O)COc2c(C)cc(C)cc2[N+](=O)[O-])c1 | 8 | 0 | i | -3 | -11 | 1
COc1ccc(OC)c(/C=C/C(=O)NC2=NCCS2)c1 | -6 | 1 | + | -1 | -2 | -1
COC(=O)c1oc2ccc(Cl)cc2c1-n1cccc1 | 37* | 0 | i | 3 | 4 | 2
Clc1ccc(CSc2ccc(-c3cccnc3)nn2)cc1 | 37* | 0 | i | -1 | 1 | 5
COc1ccccc1CNC(=O)CCSCc1cccc(Cl)c1 | 14 | 0 | i | -1 | 10 | 2
CC(C(=O)Nc1ccc2nccnc2c1)N1C(=O)C2C3C=CC(C3)C2C1=O (stereo unspecified) | 5 | 1 | + | 1 | -3 | 1
CN(Cc1ccccc1)C(=O)c1nc[nH]c1C(=O)N1CCc2ccccc2C1 | -12 | -1 | i | -3 | -3 | -3
CCOC(=O)c1cc(-c2ccccc2)sc1NC(=O)C(C)OC(=O)c1cccnc1OCC (stereo unspecified) | 4 | 1 | i | 4 | -1 | 0
Cc1ccc2c(CN3CC(C)CC(C)C3)cc(=O)oc2c1 (stereo unspecified) | 18 | 0 | i | -6 | -2 | -5
COC(=O)c1ccccc1NC(=O)c1sc(Cl)nc1C | 4 | 0 | i | 3 | 11 | 1
O=C(CN1C(=O)c2cccc3cccc1c23)Nc1ccc(S(=O)(=O)N2CCOCC2)cc1 | 13 | -8 | i | 4 | -2 | 1
SMILES | SKN-1 block | KLK7 zymogen act | Neddyl block | Tn7 DDE FP | Tn6 DDE FP | MT1-MMP act inh
COCCC1CCCCN1Cc1cn(-c2ccccc2)nc1-c1ccc2c(c1)OCO2 (stereo unspecified) | 3 | 0 | i | 2 | -2 | 3
CCc1nn(CC(=O)NC(C)CCc2ccccc2)c(=O)c2cc3cc(F)ccc3n12 (stereo unspecified) | 1 | 0 | i | -5 | 5 | -1
COc1ccc2sc(-c3ccc(SC)cc3)c(C#CC(C)(C)O)c2c1 | -2 | -21 | i | -1 | -7 | 3
O=C(NC1CCCC1)C1C(c2ccc(C(F)(F)F)cc2)=Nc2ccccc2N1C(=O)c1ccco1 (stereo unspecified) | 41* | 0 | i | -1 | -7 | -1
O=C(COc1ccc(Br)cc1)NCc1cn2ccccc2n1 | 4 | 0 | i | -2 | 0 | 4
CC(NC(=O)/C(C#N)=C/c1cn[nH]c1-c1ccccc1)c1ccccc1 (stereo unspecified) | 1 | 0 | i | -2 | -7 | -9
Cc1ccc(C)c(NC(=O)/C(C#N)=C/c2ccc[nH]2)c1 | 37* | 0 | i | 3 | 0 | 2
COc1cccc(C2C3=C(CCCC3=O)Nc3nc(-c4cc(OC)c(OC)c(OC)c4)nn32)c1 (stereo unspecified) | 16 | 3 | i | -2 | 0 | 5
COc1ccc(-c2cc3nc(C)cc(N4CCN(C(=O)c5ccoc5)CC4)n3n2)cc1 | -5 | 0 | nt | -6 | -5 | 3
O=C(CCN1CCN(c2ccccc2)CC1)N/N=C/c1ccccc1O | -6 | -71 | + | -4 | 0 | -1
CN(C)c1ccc(/C=N/NC(=O)CN(c2ccccc2Cl)S(C)(=O)=O)cc1Br | 36* | 1 | i | -9 | -2 | -1
CC(C)(C)c1ccc(C(=O)N2CCN(c3ccc(N4CCOCC4)nn3)CC2)cc1 | -3 | 2 | + | 0 | -4 | 2
COc1cccc(CN(C(=O)Cc2c[nH]c3ccccc23)C(C(=O)NC2CCCCC2)c2cccs2)c1 (stereo unspecified) | -1 | 0 | i | 3 | -2 | -29
Cc1[nH]c2ccccc2c1/C=N/Nc1nc2ccccc2[nH]1 | -6 | -2 | + | -2 | -12 | 18
CCCOC(=O)c1ccc(NC(=O)/C=C/c2cccs2)cc1 | 47* | -1 | i | 0 | -2 | -6
O=C(c1cc(COc2ccc(F)cc2Cl)on1)N1CC2C[C@@H]3CC1C[C@H](C2)C3 | 35* | 0 | i | -1 | 5 | -3
O=C(O)CNS(=O)(=O)c1ccc2c(c1)C(=O)c1cc(S(=O)(=O)NCC(=O)O)ccc1-2 | 29* | 0 | i | 0 | -9 | -1
CCCCNC(=O)c1cc2nc(-c3ccccc3)cc(C(F)(F)F)n2n1 | 18 | -1 | nt | 5 | -5 | -2
COc1ccccc1N1CCN(C(=O)COc2cccc(C)c2C)CC1 | -4 | 0 | i | 4 | 4 | 4
COc1ccc2oc(C(=O)OCC(=O)N3CC(C)CC(C)C3)c(C)c2c1 (stereo unspecified) | 5 | -7 | + | 1 | -10 | 6
